Bioassay records deposited in PubChem BioAssay by several laboratories.
Sampled rows, rich in hits. Any-hit rate of the full collection: about 3.7%.
Mdm2-MdmX inh – inhibitors of human Mdm2/MdmX interaction; O15151+Q00987; inhibition, % at 8 µM; hit rate 3% among 330,000; SaOS-2 split-luciferase Mdm2/MdmX complementation, luminescence;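 active means inhibition of at least 50% at 8 µM in the primary screen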
Beta2AR agonist – human beta-2 adrenergic receptor agonism by FAP. response, % (concentration not given with the values). Am2.2-beta2AR cells, FAP receptor internalization, flow cytometry. AID 504454. P07550. hit rate 0.43% among 340,000;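 active means response above a set limit, near 3 SD of response in nonfluorescent compounds, cut at about 42% in these data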
Dynein cargo inh – dynein cargo transport inhibition | z-score, hits read low | 3617.4 mouse cells, GR-EGFP nuclear translocation imaging; test concentration mostly 20 µM; stimulated with dexamethasone, 1 µM; hits give low values | hit rate 0.47% among 220,000;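 active means plate z-score of nuclear minus cytoplasmic receptor signal below a set negative limit, without overly bright fluorescence or cell loss, cut at about -3.5 in these data, passing the limit was not always enough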;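 further: z-score of nuclear minus cytoplasmic ring GR-EGFP intensity difference per well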
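Medium: Induction medium lacking tetracycline, stripped serum | Probe or stimulus: 1.0 µM final dexamethasone stimulus | Schedule: 48 h induction, then 1 h compound, then 30 min agonist, 37 °C | Signal: Automated 10x imaging of fixed Hoechst-stained cells | Evaluation: Per-cell GR-EGFP intensity, nucleus versus surrounding cytoplasmic ring, well-averaged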
CHOP UPR activ – apoptotic UPR (CHOP) activation; AID 449763; hit rate 0.34% among 330,000; activation, % at 10 µM; CHO-CHOP luciferase reporter, luminescence; percent of tunicamycin response over DMSO baseline;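 active means at 10 µM dose, activation of 40% or more, normalized to positive control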
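assay system = CHO CHOP reporter cells | amount = 500 CHO-CHOP cells per well | buffer or medium = F12 with 10% FBS | incubation = 16-18 h cell attachment, then 6 h compound exposure, 37 °C | detection = luminescence read with Steady-Glo | read-out = percent activation relative to tunicamycin control | controls = tunicamycin high control, DMSO low control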
MDM2 E3 inh – inhibitors of human Mdm2 E3 ubiquitin ligase; Q00987; cell-based MDM2 ubiquitination luciferase reporter, 2 h; 0 = plate control, 100 = twice control, blank-subtracted; signal enhancement, % at 5 µM; hit rate 0.11% among 210,000; AID 1230;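 active means signal enhancement of 30% or more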;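 further: luminescence tracks abundance of the self-degrading MDM2-luciferase fusion protein; higher signal means inhibition of MDM2 E3 ligase activity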
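Material: stable MDM2–luciferase fusion reporter cells / Quantity: 2000 cells/well / Dosing: single 5 µM compound dose, 0.2% final DMSO / Buffer or medium: DMEM / Schedule: 4 h cell settling then 2 h compound exposure, 37 °C / Detection: luminescence with SteadyLite reagent, 15 min at room temperature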
UPR XBP1 act – adaptive UPR (XBP1) activation. CHO-XBP1 luciferase reporter, IRE1-XBP1 UPR activation, luminescence; percent of tunicamycin response, DMSO as zero. activation, % at 20 µM. hit rate 0.33% among 330,000;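 active means versus positive control, 20 µM dose yields 30% or more activation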
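incubation = overnight seeding at 37 °C, 6 h compound treatment at 37 °C | assay system = CHO-XBP1 cells stably carrying IRE1-XBP1-driven luciferase reporter | input = 1000 cells per well | detection = luciferase luminescence | dosing = single point, 20 µM final compound, 1% DMSO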
Dynein confirm – dynein cargo transport inhibition, confirmation. calls only at 20 µM. AID 463116. 3617.4 GR-EGFP nuclear translocation imaging, dexamethasone-induced. shares compounds with Dynein cargo inh. hit rate 69% among 1,000;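 active means inhibition of receptor movement into the nucleus at or above a set limit in both runs, with normal cell brightness and cell count; inconclusive means limit reached in only one run, brightness and count normal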;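 further: dexamethasone at 1 µM final in well for 30 min; nuclear minus cytoplasmic GR-EGFP mean intensity difference in channel 2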
Numbers stand for hits; n = inactive; u = inconclusive; x = no result given; + = active, no number.

SMILES | Mdm2-MdmX inh | Beta2AR agonist | Dynein cargo inh | CHOP UPR activ | MDM2 E3 inh | UPR XBP1 act | Dynein confirm
CC(=O)Nc1sc(/C(C#N)=C/c2ccc(Cl)c(Cl)c2)nc1-c1ccc(C)cc1 | x | n | -5.9 | x | n | x | +
C/C(=N\NC(=O)CCc1ccccc1)c1ccc(Br)cc1 | n | n | n | n | n | n | x
Nc1c(C(=O)c2ccc(Cl)cc2)sc2nsc(SCCN3CCOCC3)c12 | n | n | n | n | n | n | n
Cc1ccc(O)c(NC(=O)c2cc([N+](=O)[O-])ccc2Cl)c1 | n | n | -3.7 | n | n | n | +
O=C1Nc2c(c(=O)[nH]c(=O)n2-c2ccc(F)cc2)C1(NS(=O)(=O)c1ccccc1)C(F)(F)F (stereo unspecified) | n | n | n | n | n | n | x
O=[N+]([O-])c1ccc2c(c1)N([O-])C1(CCCCC1)[N+]2=O | x | n | -3.6 | x | n | x | +
COc1cccc(N(C(=O)CCl)C(C(=O)NCCc2ccccc2)c2cccs2)c1 (stereo unspecified) | x | n | -5.5 | x | n | x | +
O=S(=O)(Nc1ccc(-c2csc(-c3ccccc3)n2)cc1)c1ccc(F)cc1 | n | n | n | n | n | n | x
COc1ccc(S(=O)(=O)Nc2ccc(O)c3ccccc23)cc1 | n | n | -3.7 | n | n | n | n
Nc1ccc(O)cc1C(=O)OCC(=O)c1ccc(C2CCCCC2)cc1 | x | n | -3.5 | x | n | x | +
O=C(COC(=O)c1ccccc1O)NC12CC3CC(CC(C3)C1)C2 | n | x | x | n | x | n | x
COCCCNc1nc(N)c([N+](=O)[O-])c(NCc2ccccc2)n1 | n | n | x | n | x | n | x
CC1C/C(=N/NC(=O)c2ccc(CSc3nc4ccccc4[nH]3)cc2)CC(C)(C)C1 (stereo unspecified) | n | n | n | n | n | n | x
Cn1cnnc1SCC(=O)NC1CCCC1 | n | n | x | n | x | n | x
COc1ccc(NC(=O)c2cc(-c3ccccn3)nc3ccccc23)cc1S(=O)(=O)N(C)C | n | n | x | n | x | n | x
CC(=O)c1nn(-c2cccc(Br)c2)cc1C(=O)c1ccc(C)cc1 | n | n | n | n | n | n | x
CCCCN(C(=O)c1cccc(S(=O)(=O)N(C)c2ccc(C)cc2)c1)c1c(N)n(CCCC)c(=O)[nH]c1=O | n | n | x | n | x | n | x
Cn1ncc([N+](=O)[O-])c1C(=O)Nc1ccc(-c2nc3ccccc3o2)cc1 | n | n | n | n | n | n | x
O=C(CSc1nc2ccccc2o1)NC1CCS(=O)(=O)C1 (stereo unspecified) | n | n | x | n | x | n | x
COc1cc(-c2nc3cnccn3c2Nc2ccc(C(C)C)cc2)ccc1O | n | n | n | n | n | n | x
N#Cc1ccc(-c2cccnc2)nc1SCC(=O)c1ccccc1 | n | n | n | n | n | n | n
Cc1ccc2nc(-c3ccccn3)cc(C(=O)NC3CCN(C)CC3)c2c1 | x | x | n | x | n | x | x
O=C(CCCCCNc1nc(=S)[nH]c2ccccc12)NCCc1c[nH]c2ccccc12 | n | n | n | n | x | n | x
CCOC(=O)/C(=C/C=C1\Sc2cc(C)c(C)cc2N1CC)C(C)=O | x | n | n | x | n | x | n
CN(Cc1ccccc1F)C(=O)CN1CCN(S(=O)(=O)c2ccc3c(c2)OCCCO3)CC1 | n | n | x | n | x | n | x
SMILES | Mdm2-MdmX inh | Beta2AR agonist | Dynein cargo inh | CHOP UPR activ | MDM2 E3 inh | UPR XBP1 act | Dynein confirm
CN(C(=O)c1cccc(NC(=O)Cc2cccc(NC(=O)C3CCN(C(=O)C4CCCC4)CC3)c2)c1)C1CCC1 | x | n | x | x | x | x | x
CC(=O)c1nnn(-c2nc(N)nc(N(c3ccccc3)c3ccccc3)n2)c1C | n | n | n | n | n | n | x
CC1=NN(c2ccccc2)C(=O)/C1=C/C=C/C=C/N(C)C | n | n | n | n | n | n | x
OCCC1CN(C2CCC2)CCN1Cc1ccc(F)c(F)c1 (stereo unspecified) | n | n | x | n | x | n | x
CCCCC[C@@H](/C=C/C1C(=O)C=C[C@H]1C/C=C\CCCC(=O)O)OC(C)=O (stereo partly specified) | x | n | x | x | x | x | x
Nc1nc(Sc2c([N+](=O)[O-])cc(C(F)(F)F)cc2[N+](=O)[O-])n[nH]1 | n | n | -7.1 | n | n | n | +
Cc1ccc(-n2c(N)c(C(=O)Nc3c(C)n(C)n(-c4ccccc4)c3=O)c3nc4ccccc4nc32)cc1 | n | 68 | n | n | n | n | x
O=C(/C=C/c1cc(Br)ccc1O)c1ccco1 | n | 86 | -4.7 | n | n | n | n
COc1cc(NC(=O)[C@@H](NC(=O)N2CCn3c2nc2ccccc23)C(C)C)cc(OC)c1 | n | n | x | n | x | n | x
CCN(CC)S(=O)(=O)c1ccc(NC(=O)c2cccs2)cc1 | n | n | n | n | n | n | x
N=c1n(CCO)c2ccccc2n1Cc1ccc(Cl)cc1 | n | n | n | n | n | n | x
Cc1sc2ncnc(SCC(=O)N3c4ccccc4Sc4ccc(Cl)cc43)c2c1C | n | n | n | n | n | n | x
O=C(NC1=NCCS1)c1cc(-c2cccs2)nc2ccccc12 | n | n | n | n | x | n | x
N#C/C(=C/c1ccc(N2CCOCC2)o1)c1ccc(Cl)cc1 | x | n | n | x | n | x | n
CC(C)C[C@H](N)c1nnc(S(=O)(=O)Cc2ccc(F)cc2)o1 | n | n | -3.7 | n | n | n | x
N#CC1=C(N)C(C#N)(C#N)C(c2ccncc2)C2CN(C(=O)OCc3ccccc3)CC=C12 (stereo unspecified) | n | n | n | n | n | n | n
C=C(CCC(=O)c1ccccc1)C(=O)c1ccccc1 | x | n | -3.8 | x | n | x | +
CC(=O)NC(CSC(CC(=O)c1ccco1)c1ccc(C)cc1)C(=O)O (stereo unspecified) | n | n | -4.3 | n | n | n | n
Nc1nc(CCl)nc(Nc2ccc3ccccc3c2)n1 | x | n | -4.3 | x | n | x | +
CN(NS(=O)(=O)c1ccccc1)C(=O)c1ccccc1 | x | n | x | x | x | x | x
Oc1ccc2cc(Br)ccc2c1CN1CCCC1 | n | n | n | n | n | n | x
Cn1c(=O)c([N+](=O)[O-])c(Cl)c2ccccc21 | x | 89 | -6.3 | x | n | x | +
COCCOC(=O)/C(=C\c1cc(C(C)(C)C)c(O)c(C(C)(C)C)c1)C(C)=O | n | n | -5.3 | n | n | n | +
Oc1c(Cl)cc(Cl)c2c1NCCC2 | n | n | -4.7 | n | n | n | n
CC(=O)N1CCc2cc(S(=O)(=O)NCC(=O)NCc3ccc(F)cc3)ccc21 | n | n | x | n | x | n | x
CCN1C(=O)/C(=C/C=C2/SCCN2C)SC1=S | n | n | n | n | n | n | x
Cc1cc(C(=O)N2CCN(c3cc(Cl)ccc3C)CC2)on1 | n | n | x | n | x | n | x
